Reference: the M2OR odorant receptor database

Legend:
Settings in all cases: stereoisomer not certain
[1] = target: T1, OR52D1 (Homo sapiens) (UniProt Q9H346)
T1 sequence (whole entry): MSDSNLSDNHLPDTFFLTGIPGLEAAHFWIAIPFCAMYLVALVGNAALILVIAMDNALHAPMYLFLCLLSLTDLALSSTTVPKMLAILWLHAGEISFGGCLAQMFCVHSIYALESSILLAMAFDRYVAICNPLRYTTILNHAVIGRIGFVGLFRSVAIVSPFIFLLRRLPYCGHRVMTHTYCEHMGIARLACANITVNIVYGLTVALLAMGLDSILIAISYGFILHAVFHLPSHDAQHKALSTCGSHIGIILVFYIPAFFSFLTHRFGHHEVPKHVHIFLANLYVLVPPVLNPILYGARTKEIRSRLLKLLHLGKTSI
How it was run: (§1)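 Each receptor–molecule pair is labelled responsive or non-responsive (inactive) according to whether the original authors judged the measured signal statistically different from baseline. The data were taken from the main text and supplementary material of published papers and checked for typos and inconsistencies. Assay methods differed by source, with transient luciferase assays in mammalian cell lines being common.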

[2] = target: OR52E1 (Homo sapiens) (UniProt Q8NGJ3)
How it was run: as §1

[3] = target: OR52E2 (Homo sapiens) (UniProt Q8NGJ4)
How it was run: as §1

[4] = target: OR52E4 (Homo sapiens) (UniProt Q8NGH9)
How it was run: as §1

[5] = target: OR52E5 (Homo sapiens) (UniProt Q8NH55)
How it was run: as §1

[6] = target: OR52E6 (Homo sapiens) (UniProt Q96RD3)
How it was run: as §1

[7] = target: OR52I1 (Homo sapiens) (UniProt Q8NGK6)
How it was run: as §1

[8] = target: OR52I2 (Homo sapiens) (UniProt Q8NH67)
How it was run: as §1

[9] = target: OR52J3 (Homo sapiens) (UniProt Q8NH60)
How it was run: as §1

[10] = target: OR52K1 (Homo sapiens) (UniProt Q8NGK4)
How it was run: as §1

[11] = target: OR52K2 (Homo sapiens) (UniProt Q8NGK3)
How it was run: as §1

[12] = target: OR52L1 (Homo sapiens) (UniProt Q8NGH7)
How it was run: as §1

[13] = target: OR52M1 (Homo sapiens) (UniProt Q8NGK5)
How it was run: as §1

[14] = target: OR52N1 (Homo sapiens) (UniProt Q8NH53)
How it was run: as §1

[15] = target: OR52N2 (Homo sapiens) (UniProt Q8NGI0)
How it was run: as §1

[16] = target: OR52N4 (Homo sapiens) (UniProt Q8NGI2)
How it was run: as §1

[17] = target: OR52N5 (Homo sapiens) (UniProt Q8NH56)
How it was run: as §1

[18] = target: OR52R1 (Homo sapiens) (UniProt Q8NGF1)
How it was run: as §1

[19] = target: OR52W1 (Homo sapiens) (UniProt Q6IF63)
How it was run: as §1

[20] = target: OR52L1 (Homo sapiens) (UniProt Q8NGH7); remark: listed apart in the source
How it was run: as §1

Measured: odorant receptor agonist call

Sequence of OR52R1 (Homo sapiens) (Q8NGF1 whole entry): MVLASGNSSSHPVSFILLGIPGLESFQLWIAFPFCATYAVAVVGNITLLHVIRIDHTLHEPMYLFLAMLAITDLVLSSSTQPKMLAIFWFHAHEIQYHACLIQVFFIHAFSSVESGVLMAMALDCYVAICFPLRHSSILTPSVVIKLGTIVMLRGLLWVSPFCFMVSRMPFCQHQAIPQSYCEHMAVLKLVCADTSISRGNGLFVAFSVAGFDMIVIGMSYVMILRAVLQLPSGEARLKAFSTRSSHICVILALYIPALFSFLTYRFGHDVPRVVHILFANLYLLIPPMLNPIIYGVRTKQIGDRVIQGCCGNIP
Sequence of OR52M1 (Homo sapiens) (Q8NGK5 whole entry): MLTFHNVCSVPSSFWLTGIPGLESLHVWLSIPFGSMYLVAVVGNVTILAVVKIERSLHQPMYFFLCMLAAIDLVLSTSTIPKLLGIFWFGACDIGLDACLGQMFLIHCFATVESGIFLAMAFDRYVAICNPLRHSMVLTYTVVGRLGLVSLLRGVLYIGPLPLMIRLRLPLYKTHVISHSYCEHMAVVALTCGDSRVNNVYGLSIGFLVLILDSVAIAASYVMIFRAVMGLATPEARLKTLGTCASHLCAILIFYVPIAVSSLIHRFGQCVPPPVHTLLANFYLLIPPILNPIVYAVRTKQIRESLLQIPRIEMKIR
Sequence of OR52I1 (Homo sapiens) (Q8NGK6 whole entry): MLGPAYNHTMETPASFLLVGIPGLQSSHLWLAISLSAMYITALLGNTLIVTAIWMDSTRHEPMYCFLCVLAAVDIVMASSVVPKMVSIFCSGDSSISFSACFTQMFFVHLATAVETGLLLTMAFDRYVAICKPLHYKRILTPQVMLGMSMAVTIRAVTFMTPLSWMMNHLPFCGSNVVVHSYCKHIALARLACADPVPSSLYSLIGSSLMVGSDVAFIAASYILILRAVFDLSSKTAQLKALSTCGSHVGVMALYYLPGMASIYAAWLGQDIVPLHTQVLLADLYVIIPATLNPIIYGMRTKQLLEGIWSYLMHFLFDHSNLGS
Sequence of OR52E1 (Homo sapiens) (Q8NGJ3 whole entry): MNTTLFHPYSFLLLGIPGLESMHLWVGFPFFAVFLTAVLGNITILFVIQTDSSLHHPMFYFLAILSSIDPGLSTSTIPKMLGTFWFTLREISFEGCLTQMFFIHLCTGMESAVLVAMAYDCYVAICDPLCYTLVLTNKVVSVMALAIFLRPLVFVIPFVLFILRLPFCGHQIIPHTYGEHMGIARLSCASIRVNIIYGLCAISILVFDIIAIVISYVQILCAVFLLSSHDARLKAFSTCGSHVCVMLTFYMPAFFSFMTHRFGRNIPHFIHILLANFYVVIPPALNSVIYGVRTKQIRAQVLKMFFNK
Sequence of OR52E4 (Homo sapiens) (Q8NGH9 whole entry): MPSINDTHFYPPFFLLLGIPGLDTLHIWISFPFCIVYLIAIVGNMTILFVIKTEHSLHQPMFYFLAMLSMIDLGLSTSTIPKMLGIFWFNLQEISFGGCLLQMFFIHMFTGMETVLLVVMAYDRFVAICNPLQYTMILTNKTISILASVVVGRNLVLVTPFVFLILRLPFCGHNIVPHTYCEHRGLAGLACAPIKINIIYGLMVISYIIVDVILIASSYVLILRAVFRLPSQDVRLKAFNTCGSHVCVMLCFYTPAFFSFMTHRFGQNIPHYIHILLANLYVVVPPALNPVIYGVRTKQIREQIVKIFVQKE
Sequence of OR52W1 (Homo sapiens) (Q6IF63 whole entry): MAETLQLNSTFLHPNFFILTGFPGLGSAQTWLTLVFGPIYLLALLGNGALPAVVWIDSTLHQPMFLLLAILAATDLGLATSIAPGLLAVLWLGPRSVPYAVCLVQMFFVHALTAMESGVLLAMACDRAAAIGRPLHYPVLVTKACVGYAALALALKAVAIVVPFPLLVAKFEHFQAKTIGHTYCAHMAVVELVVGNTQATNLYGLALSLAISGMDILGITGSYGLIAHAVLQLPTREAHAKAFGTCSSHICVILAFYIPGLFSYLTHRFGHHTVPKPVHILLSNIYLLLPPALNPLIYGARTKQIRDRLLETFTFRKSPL
Sequence of OR52N4 (Homo sapiens) (Q8NGI2 whole entry): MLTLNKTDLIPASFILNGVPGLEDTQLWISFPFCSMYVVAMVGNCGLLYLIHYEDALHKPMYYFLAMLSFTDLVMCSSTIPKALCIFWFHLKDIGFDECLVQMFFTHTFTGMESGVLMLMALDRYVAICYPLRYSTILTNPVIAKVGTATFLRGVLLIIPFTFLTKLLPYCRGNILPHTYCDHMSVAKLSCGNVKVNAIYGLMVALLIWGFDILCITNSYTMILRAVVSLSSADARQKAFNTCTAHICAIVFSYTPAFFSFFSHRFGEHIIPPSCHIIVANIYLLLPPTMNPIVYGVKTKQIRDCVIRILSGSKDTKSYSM
Sequence of OR52N5 (Homo sapiens) (Q8NH56 whole entry): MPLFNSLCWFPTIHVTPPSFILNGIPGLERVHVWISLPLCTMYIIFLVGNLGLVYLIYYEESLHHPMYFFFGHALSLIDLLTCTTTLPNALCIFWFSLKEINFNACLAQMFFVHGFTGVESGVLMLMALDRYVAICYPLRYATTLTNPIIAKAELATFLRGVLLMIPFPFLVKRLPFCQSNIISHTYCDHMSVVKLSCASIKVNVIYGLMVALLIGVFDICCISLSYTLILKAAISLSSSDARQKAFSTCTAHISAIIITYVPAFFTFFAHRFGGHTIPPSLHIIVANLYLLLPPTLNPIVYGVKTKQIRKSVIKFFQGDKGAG
Sequence of OR52I2 (Homo sapiens) (Q8NH67 whole entry): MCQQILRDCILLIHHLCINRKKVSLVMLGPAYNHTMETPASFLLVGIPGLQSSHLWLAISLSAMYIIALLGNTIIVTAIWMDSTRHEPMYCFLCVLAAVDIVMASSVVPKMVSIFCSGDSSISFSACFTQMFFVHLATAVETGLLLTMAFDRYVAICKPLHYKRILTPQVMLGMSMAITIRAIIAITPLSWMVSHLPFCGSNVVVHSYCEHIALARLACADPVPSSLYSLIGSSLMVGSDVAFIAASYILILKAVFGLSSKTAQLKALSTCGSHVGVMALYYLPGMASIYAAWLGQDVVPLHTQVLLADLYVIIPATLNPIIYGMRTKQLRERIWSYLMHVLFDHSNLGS
Sequence of OR52K1 (Homo sapiens) (Q8NGK4 whole entry): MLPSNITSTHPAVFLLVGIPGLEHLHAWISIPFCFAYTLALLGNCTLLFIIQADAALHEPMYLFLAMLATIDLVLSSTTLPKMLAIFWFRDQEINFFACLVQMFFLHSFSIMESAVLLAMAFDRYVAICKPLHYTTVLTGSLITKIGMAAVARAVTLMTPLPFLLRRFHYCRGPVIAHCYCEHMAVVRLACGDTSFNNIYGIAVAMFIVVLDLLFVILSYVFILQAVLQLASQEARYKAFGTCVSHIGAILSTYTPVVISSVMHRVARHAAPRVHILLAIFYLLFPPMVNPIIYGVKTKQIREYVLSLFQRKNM
Sequence of OR52N2 (Homo sapiens) (Q8NGI0 whole entry): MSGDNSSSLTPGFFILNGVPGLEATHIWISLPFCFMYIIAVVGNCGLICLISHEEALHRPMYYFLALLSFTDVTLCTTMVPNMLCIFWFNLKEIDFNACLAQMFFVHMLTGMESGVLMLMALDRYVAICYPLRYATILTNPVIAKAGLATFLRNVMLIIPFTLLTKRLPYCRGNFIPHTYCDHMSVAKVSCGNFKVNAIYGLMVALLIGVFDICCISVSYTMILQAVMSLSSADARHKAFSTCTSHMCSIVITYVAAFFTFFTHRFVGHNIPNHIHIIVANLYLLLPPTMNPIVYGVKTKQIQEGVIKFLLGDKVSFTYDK
Sequence of OR52N1 (Homo sapiens) (Q8NH53 whole entry): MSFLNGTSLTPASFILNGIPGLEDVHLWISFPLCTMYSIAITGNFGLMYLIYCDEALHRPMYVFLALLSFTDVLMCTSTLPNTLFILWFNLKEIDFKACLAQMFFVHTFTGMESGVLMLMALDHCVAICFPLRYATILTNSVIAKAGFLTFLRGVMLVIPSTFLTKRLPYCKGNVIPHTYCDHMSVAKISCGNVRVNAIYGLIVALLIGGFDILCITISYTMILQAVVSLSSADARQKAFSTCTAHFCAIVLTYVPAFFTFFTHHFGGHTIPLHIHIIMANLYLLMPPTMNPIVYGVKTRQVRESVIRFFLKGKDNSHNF
Sequence of OR52E2 (Homo sapiens) (Q8NGJ4 whole entry): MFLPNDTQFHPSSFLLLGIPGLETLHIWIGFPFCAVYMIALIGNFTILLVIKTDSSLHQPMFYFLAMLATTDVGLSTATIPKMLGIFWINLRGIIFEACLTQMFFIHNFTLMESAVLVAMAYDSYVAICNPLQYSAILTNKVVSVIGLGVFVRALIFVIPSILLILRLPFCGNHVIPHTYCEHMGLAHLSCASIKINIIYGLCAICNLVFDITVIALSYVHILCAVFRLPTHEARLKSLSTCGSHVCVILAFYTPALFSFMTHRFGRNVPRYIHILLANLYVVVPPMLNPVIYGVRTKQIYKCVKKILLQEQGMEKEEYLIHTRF
Sequence of OR52J3 (Homo sapiens) (Q8NH60 whole entry): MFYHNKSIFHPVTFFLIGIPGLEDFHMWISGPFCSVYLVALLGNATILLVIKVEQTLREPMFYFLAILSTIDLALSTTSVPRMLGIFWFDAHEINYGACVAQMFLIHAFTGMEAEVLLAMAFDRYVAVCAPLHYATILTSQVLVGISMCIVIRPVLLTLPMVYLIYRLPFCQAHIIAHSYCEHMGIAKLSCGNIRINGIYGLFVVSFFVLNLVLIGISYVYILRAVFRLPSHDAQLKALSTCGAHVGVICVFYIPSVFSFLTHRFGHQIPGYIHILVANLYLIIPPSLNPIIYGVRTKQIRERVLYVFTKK
Sequence of OR52K2 (Homo sapiens) (Q8NGK3 whole entry): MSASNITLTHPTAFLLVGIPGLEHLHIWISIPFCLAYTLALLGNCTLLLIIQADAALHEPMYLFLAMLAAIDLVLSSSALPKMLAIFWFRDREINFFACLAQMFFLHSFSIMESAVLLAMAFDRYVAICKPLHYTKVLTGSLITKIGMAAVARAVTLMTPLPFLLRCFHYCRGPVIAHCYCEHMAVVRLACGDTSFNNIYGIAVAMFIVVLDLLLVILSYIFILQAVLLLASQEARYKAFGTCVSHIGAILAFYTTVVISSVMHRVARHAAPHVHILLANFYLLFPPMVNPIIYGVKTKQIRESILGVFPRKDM

Cc1c([N+](=O)[O-])c(C)c([N+](=O)[O-])c(C(C)(C)C)c1[N+](=O)[O-]
not listed: [20]
inactive: all other assays above

CC(C=O)Cc1ccc2c(c1)OCO2 (stereo not given)
active: [1]

c1ccncc1
inactive: [1]

COc1ccc(C=O)cc1
active: [1]

CC(=O)CCc1ccc2c(c1)OCO2
inactive: [1]

C=CCc1ccc2c(c1)OCO2
inactive: [1]

O=Cc1ccccc1
active: [1]

O=CC=Cc1ccccc1
active: [1]

C=CCc1ccc(OC)cc1
active: [1]

C=CCOC(=O)Cc1ccccc1
not listed: [5] | [12]
inactive: all other assays above
